According to article PMC2839030 (Chemical research in toxicology, 2010):
Read-outs that look alike come from different tables or passages of the source.

Tests used:
Type in all cases: biochemical
CYP1A1 = target: T1, CYP1A1 (Homo sapiens, UniProt P04798); experiment: 7-Ethoxyresorufin O-deethylation; details: for Type of inhibition of P450 1A1: pre-incubation assays in the presence and absence of NADPH
T1 sequence (P04798 1-512): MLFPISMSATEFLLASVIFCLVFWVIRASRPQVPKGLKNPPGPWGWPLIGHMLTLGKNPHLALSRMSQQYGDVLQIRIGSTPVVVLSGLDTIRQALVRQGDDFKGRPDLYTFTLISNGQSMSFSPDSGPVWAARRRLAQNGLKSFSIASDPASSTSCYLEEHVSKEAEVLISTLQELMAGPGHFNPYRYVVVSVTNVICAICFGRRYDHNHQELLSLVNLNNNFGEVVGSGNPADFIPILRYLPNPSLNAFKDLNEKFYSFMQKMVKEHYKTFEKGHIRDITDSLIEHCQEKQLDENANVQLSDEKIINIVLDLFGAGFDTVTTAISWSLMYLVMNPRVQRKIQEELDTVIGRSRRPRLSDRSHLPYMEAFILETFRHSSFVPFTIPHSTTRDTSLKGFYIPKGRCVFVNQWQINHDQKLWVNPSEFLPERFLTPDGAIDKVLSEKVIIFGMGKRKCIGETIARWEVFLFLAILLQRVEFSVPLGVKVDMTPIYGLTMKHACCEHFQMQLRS
In short: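 Human CYP1A1 supersomes with P450 reductase in 0.1 M phosphate pH 7.6 plus MgCl2, ethoxyresorufin (1.0 mM DMSO stock) and test compound in DMSO at varied concentrations. NADPH-regenerating system starts reaction, 37°C. Product fluorescence ex 530/em 585 nm. Quadratic fit of progress curves, b term as rate. IC50 from Dixon plot x-intercept. Mechanism: 5-min 37°C pre-incubation ± NADPH before substrate.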

rat CYP2B1 = target: T2, rat CYP2B1 (Rattus norvegicus, UniProt P00176); experiment: 7-Pentoxyresorufin O-depentylation
T2 sequence (P00176 1-491): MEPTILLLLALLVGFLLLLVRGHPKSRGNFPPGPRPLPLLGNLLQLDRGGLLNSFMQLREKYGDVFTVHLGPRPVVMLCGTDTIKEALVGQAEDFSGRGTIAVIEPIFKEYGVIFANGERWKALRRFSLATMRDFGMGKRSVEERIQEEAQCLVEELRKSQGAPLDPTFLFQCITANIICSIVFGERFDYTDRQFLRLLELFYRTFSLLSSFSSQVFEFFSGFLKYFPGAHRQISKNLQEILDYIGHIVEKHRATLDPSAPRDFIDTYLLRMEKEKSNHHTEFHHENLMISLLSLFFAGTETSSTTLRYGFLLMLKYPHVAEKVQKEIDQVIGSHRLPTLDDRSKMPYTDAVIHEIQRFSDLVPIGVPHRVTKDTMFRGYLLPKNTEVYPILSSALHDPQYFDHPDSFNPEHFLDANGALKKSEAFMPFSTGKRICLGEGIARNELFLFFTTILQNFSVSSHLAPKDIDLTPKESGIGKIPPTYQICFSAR
In short: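 Rat CYP2B1 supersomes (with P450 reductase and cytochrome b5) in 0.1 M potassium phosphate pH 7.6 with MgCl2, pentoxyresorufin (1.0 mM stock in DMSO) and test compound in DMSO at several concentrations, with a DMSO-only control. Reaction started with NADPH-regenerating system at 37°C; resorufin fluorescence read over time (ex 530/em 585 nm). Rates from second-order curve fits; IC50 from Dixon plot x-intercept.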

human CYP2A6 = target: T3, human CYP2A6 (Homo sapiens, UniProt P11509); experiment: Coumarin 7-hydroxylation assay in supersomes
T3 sequence (P11509 1-494): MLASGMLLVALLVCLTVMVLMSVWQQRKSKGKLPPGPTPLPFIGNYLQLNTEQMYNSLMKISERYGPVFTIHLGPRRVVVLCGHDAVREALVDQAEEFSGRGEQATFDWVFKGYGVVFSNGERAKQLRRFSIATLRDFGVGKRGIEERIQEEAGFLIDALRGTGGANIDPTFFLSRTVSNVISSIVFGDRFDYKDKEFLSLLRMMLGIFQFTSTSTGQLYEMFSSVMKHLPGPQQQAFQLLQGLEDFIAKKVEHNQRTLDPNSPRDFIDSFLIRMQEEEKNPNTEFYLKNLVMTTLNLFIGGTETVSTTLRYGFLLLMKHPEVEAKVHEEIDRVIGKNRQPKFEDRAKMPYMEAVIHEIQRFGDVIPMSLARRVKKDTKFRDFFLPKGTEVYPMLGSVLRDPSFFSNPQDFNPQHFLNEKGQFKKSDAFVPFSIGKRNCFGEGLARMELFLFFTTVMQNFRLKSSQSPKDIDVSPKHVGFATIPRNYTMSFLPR

human CYP1A2 = target: T4, human CYP1A2 (Homo sapiens, UniProt P05177); experiment: 7-Methoxyresorufin O-demethylation; details: for Type of inhibition of P450 1A2: pre-incubation assays in the presence and absence of NADPH
T4 sequence (P05177 2-516 limits assumed): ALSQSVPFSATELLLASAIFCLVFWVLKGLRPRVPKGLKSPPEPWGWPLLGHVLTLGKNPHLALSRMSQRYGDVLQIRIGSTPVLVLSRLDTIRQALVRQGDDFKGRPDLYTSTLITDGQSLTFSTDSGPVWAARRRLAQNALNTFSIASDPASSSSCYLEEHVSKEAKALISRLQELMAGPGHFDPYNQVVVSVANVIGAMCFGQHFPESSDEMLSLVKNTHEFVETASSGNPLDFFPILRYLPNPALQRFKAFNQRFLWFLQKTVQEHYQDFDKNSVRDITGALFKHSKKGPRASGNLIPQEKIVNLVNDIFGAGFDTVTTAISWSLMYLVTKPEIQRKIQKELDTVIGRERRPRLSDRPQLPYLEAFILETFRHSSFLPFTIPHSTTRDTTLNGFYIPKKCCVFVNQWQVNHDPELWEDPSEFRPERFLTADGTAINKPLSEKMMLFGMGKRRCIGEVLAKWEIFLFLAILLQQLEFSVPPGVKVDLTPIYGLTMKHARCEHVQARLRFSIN

SMILES: CCC#Cc1ccc2ccc3cccc4ccc1c2c34 [Compound 1-EEP, 1-(1-butynyl)pyrene]
- IC50 (CYP1A1): 720 nM
- Type of inhibition of P450 1A1 (CYP1A1): mechanism-based inhibitors
- IC50 (rat CYP2B1): > 10000 nM
- IC50 (human CYP2A6): > 10000 nM
- IC50 (human CYP1A2): 430 nM
- Type of inhibition of P450 1A2 (human CYP1A2): mechanism-based inhibitors

SMILES: C#Cc1ccc2ccc3cccc4ccc1c2c34 [Compound 1-EP, 1-ethynylpyrene]
- IC50 (CYP1A1): 180 nM
- Type of inhibition of P450 1A1 (CYP1A1): mechanism-based inhibitors
- IC50 (rat CYP2B1): 40 nM
- IC50 (human CYP2A6): > 10000 nM
- IC50 (human CYP1A2): 320 nM
- Type of inhibition of P450 1A2 (human CYP1A2): mechanism-based inhibitors

SMILES: CC#Cc1ccc2ccc3cccc4ccc1c2c34 [Compound 1-MEP, 1-(1-propynyl)pyrene]
- IC50 (CYP1A1): 20 nM
- Type of inhibition of P450 1A1 (CYP1A1): mechanism-based inhibitors
- IC50 (rat CYP2B1): 830 nM
- IC50 (human CYP2A6): > 10000 nM
- IC50 (human CYP1A2): 60 nM
- Type of inhibition of P450 1A2 (human CYP1A2): mechanism-based inhibitors

SMILES: C#Cc1ccc2c(ccc3ccccc32)c1 [Compound 2-Ephen, 2-ethynylphenanthrene]
- IC50 (CYP1A1): 610 nM
- Type of inhibition of P450 1A1 (CYP1A1): mechanism-based inhibitors
- IC50 (rat CYP2B1): 170 nM
- IC50 (human CYP2A6): > 10000 nM
- IC50 (human CYP1A2): 340 nM
- Type of inhibition of P450 1A2 (human CYP1A2): mechanism-based inhibitors

SMILES: CC#Cc1ccc2c(ccc3ccccc32)c1 [Compound 2-MEPhen, 2-(1-propynyl)phenanthrene]
- IC50 (CYP1A1): 160 nM
- Type of inhibition of P450 1A1 (CYP1A1): mechanism-based inhibitors
- IC50 (rat CYP2B1): > 10000 nM
- IC50 (human CYP2A6): > 10000 nM
- IC50 (human CYP1A2): 600 nM
- Type of inhibition of P450 1A2 (human CYP1A2): mechanism-based inhibitors

SMILES: C#Cc1ccc2ccc3ccccc3c2c1 [Compound 3-Ephen, 3-ethynylphenanthrene]
- IC50 (CYP1A1): 1030 nM
- Type of inhibition of P450 1A1 (CYP1A1): mechanism-based inhibitors
- IC50 (rat CYP2B1): 480 nM
- IC50 (human CYP2A6): > 10000 nM
- IC50 (human CYP1A2): 280 nM
- Type of inhibition of P450 1A2 (human CYP1A2): mechanism-based inhibitors

SMILES: CC#Cc1cc2cccc3ccc4cccc1c4c32 [Compound 4-MEP, 4-(1-propynyl)pyrene]
- IC50 (CYP1A1): 370 nM
- Type of inhibition of P450 1A1 (CYP1A1): mechanism-based inhibitors
- IC50 (rat CYP2B1): 2260 nM
- IC50 (human CYP2A6): > 10000 nM

SMILES: C#Cc1cc2ccccc2c2ccccc12 [Compound 9-Ephen, 9-ethynylphenanthrene]
- IC50 (CYP1A1): 620 nM
- Type of inhibition of P450 1A1 (CYP1A1): mechanism-based inhibitors
- IC50 (rat CYP2B1): 70 nM
- IC50 (human CYP2A6): > 10000 nM
- Type of inhibition of P450 1A2 (human CYP1A2): mechanism-based inhibitors

SMILES: CC#Cc1cc2ccccc2c2ccccc12 [Compound 9-MEPhen, 9-(1-propynyl)phenanthrene]
- IC50 (CYP1A1): 2630 nM
- IC50 (CYP1A1; human, pH 7.6, probe 7-ethoxyresorufin): 2260 nM
- Type of inhibition of P450 1A1 (CYP1A1): mechanism-based inhibitors
- IC50 (rat CYP2B1): > 10000 nM
- IC50 (human CYP2A6): > 10000 nM
- Type of inhibition of P450 1A2 (human CYP1A2): mechanism-based inhibitors
